# Reference: ChEMBL document CHEMBL1121429, “Soft drugs. 1. Labile quaternary ammonium salts as soft antimicrobials” (J Med Chem, 1980)
# Experiments:
# Streptococcus pyogenes [1] = experiment: Sterilization time for contact germicidal efficiency (CGE) of salt was tested against at Streptococcus pyogenes at pH 8.0, concentration 1018 ppm; assay type: functional
# [2] = Toxicity of the salt was tested on white swiss male mice after oral administration; assay type: organism-based; details: mouse, in vivo
# In short: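 Male White Swiss mice (MCR-ICR), 20-23 g, 10-20 per dose, dosed orally. At higher doses the salt was given in 0.8% NaCl brought to pH 5.84 with sodium bicarbonate. LD50 was calculated by Litchfield–Wilcoxon.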
# Staphylococcus aureus [3] = experiment: Sterilization time for contact germicidal efficiency (CGE) of salt was tested against at Staphylococcus aureus at pH 6.0, concentration 1018 ppm; assay type: functional
# Staphylococcus aureus [4] = experiment: Sterilization time for contact germicidal efficiency (CGE) of salt was tested against at Staphylococcus aureus at pH 8.0, concentration 1018 ppm; assay type: functional
# Pseudomonas aeruginosa [5] = experiment: Sterilization time for contact germicidal efficiency (CGE) of salt was tested against at Pseudomonas aeruginosa at pH 6.0, concentration 1018 ppm; assay type: functional
# Streptococcus pyogenes [6] = experiment: Sterilization time for contact germicidal efficiency (CGE) of salt was tested against at Streptococcus pyogenes at pH 7.0, concentration 936.0 ppm; assay type: functional
# Pseudomonas aeruginosa [7] = experiment: Sterilization time for contact germicidal efficiency (CGE) of salt was tested against at Pseudomonas aeruginosa at pH 7.0, concentration 1038.7 ppm; assay type: functional
# Pseudomonas aeruginosa [8] = experiment: Sterilization time for contact germicidal efficiency (CGE) of salt was tested against at Pseudomonas aeruginosa at pH 8.0, concentration 1018 ppm; assay type: functional
# Pseudomonas aeruginosa [9] = experiment: Sterilization time for contact germicidal efficiency (CGE) of salt was tested against at Pseudomonas aeruginosa at pH 7.0, concentration 1039 ppm; assay type: functional
# Staphylococcus aureus [10] = experiment: Sterilization time for contact germicidal efficiency (CGE) of salt was tested against at Staphylococcus aureus at pH 7.0, concentration 1039 ppm; assay type: functional
# Streptococcus pyogenes [11] = experiment: Sterilization time for contact germicidal efficiency (CGE) of salt was tested against at Streptococcus pyogenes at pH 6.0, concentration 1018 ppm; assay type: functional
# [12] = Toxicity of the salt was tested on white swiss male mice after intraperitoneal administration; assay type: organism-based; details: mouse, in vivo, ip
# In short: (§1)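 Male White Swiss mice (MCR-ICR), 20-23 g, 10-20 per dose. Salt given in isotonic NaCl, pH 7.0 (adjusted with sodium bicarbonate). LD50 with confidence limits was calculated by Litchfield–Wilcoxon.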
# Streptococcus pyogenes [13] = experiment: Sterilization time for contact germicidal efficiency (CGE) of salt was tested against at Streptococcus pyogenes at pH 7.0, concentration 1039 ppm; assay type: functional
# Staphylococcus aureus [14] = experiment: Sterilization time for contact germicidal efficiency (CGE) of salt was tested against Staphylococcus aureus at pH 7.0, concentration 936.0 ppm; assay type: functional
# Staphylococcus aureus [15] = experiment: Sterilization time for contact germicidal efficiency (CGE) of salt was tested against Staphylococcus aureus at pH 7.0, concentration 1038.7 ppm; assay type: functional
# Pseudomonas aeruginosa [16] = experiment: Sterilization time for contact germicidal efficiency (CGE) of salt was tested against at Pseudomonas aeruginosa at pH 7.0, concentration 936.0 ppm; assay type: functional
# Streptococcus pyogenes [17] = experiment: Sterilization time for contact germicidal efficiency (CGE) of salt was tested against at Streptococcus pyogenes at pH 7.0, concentration 1038.7 ppm; assay type: functional
# Staphylococcus aureus [18] = experiment: Sterilization time for contact germicidal efficiency (CGE) of salt was tested against Staphylococcus aureus at pH 7.0 in horse serum at contact time=10 min; assay type: functional
# In short: (§2)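 S. aureus ATCC 6538 CGE screen with solutions in 0.1 M NaH2PO4 pH 7.0 diluted with 10% horse serum in distilled water, adjusted to pH 7 with CO2. Contact times of 0-15 min were used. Overnight culture was added, and loop subcultures taken at 0.5-30 min were grown 7 days at 37 °C in nutrient broth. Sterilization time is the first interval giving no growth.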
# Staphylococcus aureus [19] = experiment: Minimum inhibitory concentration of salt was tested against Staphylococcus aureus aureus at 0.1 M NaH2PO4 adjusted to pH 7.0; assay type: functional
# In short: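 Bacteria grown 18-20 h at 37 °C in tryptose phosphate broth, adjusted to OD650 0.01, then diluted into double-strength medium to about 2 × 10^5 viable organisms/mL. Compound in 0.1 M NaH2PO4 pH 7.0 was serially twofold diluted into sterile water and added 1:1 to the cultures. MIC read after 18-20 h at 37 °C, with viability, sterility and buffer controls.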
# Streptococcus pyogenes [20] = experiment: Sterilization time for contact germicidal efficiency (CGE) of salt was tested against at Streptococcus pyogenes at pH 7.0, concentration 1027 ppm; assay type: functional
# In short: (§3)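 Streptococcus pyogenes ATCC 19615 overnight culture, 5 × 10^6 cfu/mL; 0.2 mL into 5 mL test solution of salt in buffer, left 30 min at room temperature beforehand. At timed intervals (0.5 to 30 min), a 3-mm loop was transferred to sterile nutrient broth and incubated at 37 °C for 7 days. Sterilization time is the shortest interval without growth; buffer-only and viability controls were run.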
# Streptococcus pyogenes [21] = experiment: Sterilization time for contact germicidal efficiency (CGE) of salt was tested against at Streptococcus pyogenes at pH 8.0, concentration 1022 ppm; assay type: functional; in short: as §3
# Staphylococcus aureus [22] = experiment: Sterilization time for contact germicidal efficiency (CGE) of salt was tested against Staphylococcus aureus at pH 7.0 in horse serum at contact time=5 min; assay type: functional; in short: as §2
# Pseudomonas aeruginosa [23] = experiment: Sterilization time for contact germicidal efficiency (CGE) of salt was tested against at Pseudomonas aeruginosa at pH 8.0, concentration 1022 ppm; assay type: functional
# In short: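 Pseudomonas aeruginosa ATCC 9027 overnight broth culture (12-13 × 10^6 organisms/mL); 0.2 mL added to 5 mL buffered salt solution held 30 min at room temperature. At intervals from 0.5 to 30 min, a 3-mm loop was subcultured into nutrient broth and incubated at 37 °C for 7 days. Sterilization time is the shortest interval whose subculture gave no growth.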
# Bacillus subtilis = experiment: Minimum inhibitory concentration of salt was tested against Bacillus subtilis at 0.1 M NaH2PO4 adjusted to pH 7.0; assay type: functional
# Staphylococcus aureus [24] = experiment: Sterilization time for contact germicidal efficiency (CGE) of salt was tested against at Staphylococcus aureus at pH 8.0, concentration 1022 ppm; assay type: functional
# In short: (§4)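 Staphylococcus aureus ATCC 6538, overnight broth culture at 6-8 × 10^6 cfu/mL; 0.2 mL inoculated into 5 mL of buffered quaternary salt solution pre-held 30 min at room temperature. Loop subcultures (3 mm) taken at 0.5-30 min intervals into nutrient broth, incubated at 37 °C for 7 days and read daily. The endpoint is the earliest time giving a growth-free subculture.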
# Pseudomonas aeruginosa [25] = experiment: Sterilization time for contact germicidal efficiency (CGE) of salt was tested against at Pseudomonas aeruginosa at pH 6.0, concentration 1016 ppm; assay type: functional
# In short: (§5)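 Test solutions of the quaternary salt in buffer stood 30 min at room temperature. 0.2 mL of overnight broth culture was added to 5 mL of solution. Inocula: S. aureus ATCC 6538 6-8 × 10^6 cfu/mL, P. aeruginosa ATCC 9027 12-13 × 10^6/mL, S. pyogenes ATCC 19615 5 × 10^6 cfu/mL. At 0.5-30 min intervals a loop was subcultured into nutrient broth and incubated 7 days at 37 °C. Sterilization time is the first interval giving no growth.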
# Staphylococcus aureus [26] = experiment: Sterilization time for contact germicidal efficiency (CGE) of salt was tested against Staphylococcus aureus at pH 7.0 in water diluent; assay type: functional; in short: as §5
# Streptococcus pyogenes [27] = experiment: Sterilization time for contact germicidal efficiency (CGE) of salt was tested against at Streptococcus pyogenes at pH 6.0, concentration 1016 ppm; assay type: functional; in short: as §3
# Staphylococcus aureus [28] = experiment: Sterilization time for contact germicidal efficiency (CGE) of salt was tested against Staphylococcus aureus at pH 7.0 in horse serum at contact time=15 min; assay type: functional; in short: as §2
# Pseudomonas aeruginosa [29] = experiment: (§6) Sterilization time for contact germicidal efficiency (CGE) of salt was tested against at Pseudomonas aeruginosa at pH 7.0, concentration 1027 ppm; assay type: functional; in short: as §5
# Staphylococcus aureus [30] = experiment: Sterilization time for contact germicidal efficiency (CGE) of salt was tested against Staphylococcus aureus at pH 7.0, concentration 1027 ppm; assay type: functional; in short: as §5
# Salmonella typhimurium = experiment: Minimum inhibitory concentration of salt was tested against Salmonella Typhimurium […] at 0.1 M NaH2PO4 adjusted to pH 7.0; assay type: functional; details: Salmonella enterica
# Staphylococcus aureus [31] = experiment: Sterilization time for contact germicidal efficiency (CGE) of salt was tested against Staphylococcus aureus at pH 7.0 in horse serum at contact time=0 min; assay type: functional; in short: as §2
# Pseudomonas aeruginosa [32] = experiment: as §6; assay type: functional; in short: as §5; remark: listed apart in the source
# Streptococcus pyogenes [33] = experiment: Minimum inhibitory concentration of salt was tested against Streptococcus pyogenes aureus at 0.1 M NaH2PO4 adjusted to pH 7.0; assay type: functional
# Pseudomonas aeruginosa [34] = experiment: Minimum inhibitory concentration of salt was tested against Pseudomonas aeruginosa at 0.1 M NaH2PO4 adjusted to pH 7.0; assay type: functional
# Staphylococcus aureus [35] = experiment: Sterilization time for contact germicidal efficiency (CGE) of salt was tested against at Staphylococcus aureus at pH 7.0, concentration 1027 ppm; assay type: functional; in short: as §4
# Staphylococcus aureus [36] = experiment: Sterilization time for contact germicidal efficiency (CGE) of salt was tested against at Staphylococcus aureus at pH 6.0, concentration 1016 p.p.m.; assay type: functional; in short: as §4
# [37] = Toxicity of the salt was tested on white swiss male mice after intravenous administration; assay type: organism-based; details: mouse, in vivo; in short: as §1
structure (smiles),measurement,setting,value
CCCCCCCCCCCCCCCC[n+]1ccccc1.[Cl-],Time,Streptococcus pyogenes [1],0.5 min
same,LD50,[2],108 mg/kg
same,Time,Staphylococcus aureus [3],0.5 min
same,Time,Staphylococcus aureus [4],0.5 min
same,Time,Pseudomonas aeruginosa [5],0.5 min
same,Time,Streptococcus pyogenes [6],0.5 min
same,Time,Pseudomonas aeruginosa [7],0.5 min
same,Time,Pseudomonas aeruginosa [8],0.5 min
same,Time,Pseudomonas aeruginosa [9],0.5 min
same,Time,Staphylococcus aureus [10],0.5 min
same,Time,Streptococcus pyogenes [11],0.5 min
same,LD50,[12],10 mg/kg
same,Time,Streptococcus pyogenes [13],0.5 min
same,Time,Staphylococcus aureus [14],0.5 min
same,Time,Staphylococcus aureus [15],0.5 min
same,Time,Pseudomonas aeruginosa [16],0.5 min
same,Time,Streptococcus pyogenes [17],0.5 min
CCCCCCCCCCCC(=O)OC[N+]12CCC(CC1)CC2.[Cl-],Time,Staphylococcus aureus [18],5 min
same,MIC,Staphylococcus aureus [19],16.4 µg/mL
same,Time,Streptococcus pyogenes [20],0.5 min
same,Time,Streptococcus pyogenes [21],2 min
same,Time,Staphylococcus aureus [22],3 min
same,Time,Pseudomonas aeruginosa [23],0.5 min
same,MIC,Bacillus subtilis,32.8 µg/mL
same,Time,Staphylococcus aureus [24],0.5 min
same,Time,Pseudomonas aeruginosa [25],0.5 min
same,Time,Staphylococcus aureus [26],0.5 min
same,Time,Streptococcus pyogenes [27],0.5 min
same,Time,Staphylococcus aureus [28],>30 min
same,Time,Pseudomonas aeruginosa [29],3 min
same,Time,Staphylococcus aureus [30],0.5 min
same,MIC,Salmonella typhimurium,262 µg/mL
same,Time,Staphylococcus aureus [31],1 min
same,Time,Pseudomonas aeruginosa [32],0.5 min
same,MIC,Streptococcus pyogenes [33],4.1 µg/mL
same,MIC,Pseudomonas aeruginosa [34],1050 µg/mL
same,Time,Staphylococcus aureus [35],0.5 min
same,Time,Staphylococcus aureus [36],1 min
CCCCCCCCCCCC(=O)OC[N+]1=CN(C)CC1.[Cl-],LD50,[2],4110 mg/kg
same,LD50,[37],75 mg/kg
same,LD50,[12],155 mg/kg
